Source: ChEMBL document CHEMBL2029310 (Bioorg Med Chem Lett, 2012)
Active and inactive are the calls of the source. The rule behind the calls is not given here.

Tests used:
[1] = target: T1, Rap guanine nucleotide exchange factor 4 (Homo sapiens, UniProt Q8WZA2); assay: Competitive inhibition of Epac2 using fluorescent nucleotide analog 8-NBD-cAMP by fluorescence analysis
Target sequence in this assay (Q8WZA2 whole entry): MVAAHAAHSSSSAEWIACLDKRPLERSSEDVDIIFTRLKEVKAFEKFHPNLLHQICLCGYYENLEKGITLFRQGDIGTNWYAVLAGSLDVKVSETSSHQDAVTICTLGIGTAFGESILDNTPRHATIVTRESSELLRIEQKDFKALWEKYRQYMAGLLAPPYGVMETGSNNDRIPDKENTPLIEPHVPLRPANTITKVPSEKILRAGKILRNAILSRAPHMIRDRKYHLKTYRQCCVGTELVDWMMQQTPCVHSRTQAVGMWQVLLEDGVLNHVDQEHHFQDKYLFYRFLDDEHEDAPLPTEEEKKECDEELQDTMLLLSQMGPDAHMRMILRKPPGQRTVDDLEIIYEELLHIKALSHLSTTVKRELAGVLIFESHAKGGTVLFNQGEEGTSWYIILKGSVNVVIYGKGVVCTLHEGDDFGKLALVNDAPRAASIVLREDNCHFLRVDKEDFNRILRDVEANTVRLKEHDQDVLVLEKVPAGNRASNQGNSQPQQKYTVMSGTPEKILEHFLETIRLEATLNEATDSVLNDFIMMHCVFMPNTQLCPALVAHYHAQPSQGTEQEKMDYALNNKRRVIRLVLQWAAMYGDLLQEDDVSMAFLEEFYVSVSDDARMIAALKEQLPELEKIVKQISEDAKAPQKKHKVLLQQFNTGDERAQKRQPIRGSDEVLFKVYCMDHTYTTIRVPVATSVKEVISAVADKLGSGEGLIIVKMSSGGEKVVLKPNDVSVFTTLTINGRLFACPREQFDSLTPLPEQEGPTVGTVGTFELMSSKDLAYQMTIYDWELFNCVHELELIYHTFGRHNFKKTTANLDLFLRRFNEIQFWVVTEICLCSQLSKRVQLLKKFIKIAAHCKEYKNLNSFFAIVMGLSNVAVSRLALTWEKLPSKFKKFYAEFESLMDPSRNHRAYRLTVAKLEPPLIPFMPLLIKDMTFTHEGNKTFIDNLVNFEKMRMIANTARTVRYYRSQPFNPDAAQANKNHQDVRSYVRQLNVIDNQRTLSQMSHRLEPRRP

[2] = target: T1, Rap guanine nucleotide exchange factor 4; assay: Inhibition of recombinant Epac2-mediated Akt phosphorylation at S473 expressed in 007-AM-stimulated HEK293 cells at 10 uM administered 5 mins prior to 007-AM by Western blot analysis; type: cell-based
Outline: (§1)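 HEK293/Epac1 or HEK293/Epac2 cells were pretreated, or not, with 10 μM antagonist for 5 min. They were then stimulated with 10 μM 007-AM, the membrane-permeable Epac-selective agonist. Cell lysates were immunoblotted with PKB antibodies specific for phospho-Ser473 and phospho-Thr308.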
Target sequence in this assay (Q8WZA2 whole entry, looked up): as the sequence (Q8WZA2 whole entry) above

[3] = target: T2, Rap guanine nucleotide exchange factor 3 (Homo sapiens) (UniProt O95398); assay: Inhibition of recombinant Epac1-mediated Akt phosphorylation at T308 expressed in 007-AM-stimulated HEK293 cells at 10 uM administered 5 mins prior to 007-AM by Western blot analysis; type: cell-based; outline: as §1
T2 sequence (whole entry): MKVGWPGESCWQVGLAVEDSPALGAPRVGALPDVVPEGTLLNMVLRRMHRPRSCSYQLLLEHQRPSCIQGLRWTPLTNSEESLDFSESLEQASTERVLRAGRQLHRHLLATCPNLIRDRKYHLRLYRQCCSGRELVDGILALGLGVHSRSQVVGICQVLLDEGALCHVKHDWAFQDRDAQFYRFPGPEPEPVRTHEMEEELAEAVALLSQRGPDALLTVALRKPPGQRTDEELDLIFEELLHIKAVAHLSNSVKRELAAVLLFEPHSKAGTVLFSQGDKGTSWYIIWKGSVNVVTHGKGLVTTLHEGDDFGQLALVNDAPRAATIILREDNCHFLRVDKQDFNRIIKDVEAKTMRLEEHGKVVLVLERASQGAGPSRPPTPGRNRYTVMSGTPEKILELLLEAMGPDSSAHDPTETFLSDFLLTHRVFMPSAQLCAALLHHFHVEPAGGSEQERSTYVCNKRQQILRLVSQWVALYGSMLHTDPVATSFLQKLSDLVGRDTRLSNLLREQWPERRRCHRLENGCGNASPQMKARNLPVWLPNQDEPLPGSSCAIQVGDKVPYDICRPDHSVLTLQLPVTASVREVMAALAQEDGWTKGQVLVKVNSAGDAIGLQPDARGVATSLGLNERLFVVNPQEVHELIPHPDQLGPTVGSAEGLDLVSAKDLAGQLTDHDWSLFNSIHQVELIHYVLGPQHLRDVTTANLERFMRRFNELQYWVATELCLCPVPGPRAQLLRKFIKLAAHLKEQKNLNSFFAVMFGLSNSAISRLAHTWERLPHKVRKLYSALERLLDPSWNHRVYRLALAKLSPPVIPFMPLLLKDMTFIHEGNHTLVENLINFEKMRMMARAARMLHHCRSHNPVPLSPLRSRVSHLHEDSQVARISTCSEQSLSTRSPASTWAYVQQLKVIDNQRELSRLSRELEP

[4] = target: T1, Rap guanine nucleotide exchange factor 4; assay: Inhibition of cAMP-mediated recombinant Epac2 GEF activity at 25 uM by fluorescence analysis in presence of cAMP
Target sequence in this assay (Q8WZA2 whole entry, looked up): as the sequence (Q8WZA2 whole entry) above

[5] = target: T1, Rap guanine nucleotide exchange factor 4; assay: Inhibition of recombinant Epac2-mediated Akt phosphorylation at T308 expressed in 007-AM-stimulated HEK293 cells at 10 uM administered 5 mins prior to 007-AM by Western blot analysis; type: cell-based; outline: as §1
Target sequence in this assay (Q8WZA2 whole entry, looked up): as the sequence (Q8WZA2 whole entry) above

[6] = Inhibition of PKA type2 activation at 25 uM
[7] = target: T2, Rap guanine nucleotide exchange factor 3 (Homo sapiens); assay: Inhibition of recombinant Epac1-mediated Akt phosphorylation at S473 expressed in 007-AM-stimulated HEK293 cells at 10 uM administered 5 mins prior to 007-AM by Western blot analysis; type: cell-based; outline: as §1
[8] = Inhibition of PKA type1 activation at 25 uM
[9] = target: T2, Rap guanine nucleotide exchange factor 3 (Homo sapiens); assay: Inhibition of Epac1 at 25 uM in presence of equal molar concentration of cAMP
[10] = target: T1, Rap guanine nucleotide exchange factor 4; assay: Inhibition of Epac2 at 25 uM in presence of equal molar concentration of cAMP
Target sequence in this assay (Q8WZA2 whole entry, looked up): as the sequence (Q8WZA2 whole entry) above

[11] = target: T2, Rap guanine nucleotide exchange factor 3 (Homo sapiens); assay: Inhibition of recombinant Epac1-mediated Rap1-GDP exchange activity at 25 uM by fluorescence analysis in presence of cAMP

For Cc1ccc(CSc2nc(C3CCCCC3)c(C#N)c(=O)[nH]2)cc1, the IC50 [1] was 38.7 µM.

Work on Cc1ccc(C)c(CSc2nc(C3CCN(C)CC3)c(C#N)c(=O)[nH]2)c1 yielded an IC50 [1] of 127 µM.

With Cc1ccc(C)c(CSc2nc(C3CC3)c(C#N)c(=O)[nH]2)c1 the inhibition [2] was “Active”, the IC50 [1] was 4 µM and the inhibition [3] was “Active”. For the same compound, the inhibition [4] was “Active”, the inhibition [5] was “Active” and the inhibition [6] was “inactive”. For the same compound, the inhibition [7] was “Active” and the inhibition [8] was “inactive”.

With N#Cc1c(C2CCCCC2)nc(SCc2ccccc2)[nH]c1=O the IC50 [1] was 30.5 µM.

In the case of N#Cc1c(C2CCCCC2)nc(S)[nH]c1=O, the IC50 [1] is reported as > 300 µM.

In the case of Cc1ccc(C)c(CSc2nc(C3CCCCC3)c(C#N)c(=O)[nH]2)c1, the IC50 [1] is reported as 8.4 µM, the inhibition [6] is reported as “inactive” and the inhibition [9] is reported as “Active”. The inhibition [8] was “inactive” and the inhibition [10] was “Active”.

For N#Cc1c(C2CCCCC2)nc(SCC(=O)Nc2ccccc2)[nH]c1=O, the IC50 [1] was > 300 µM.

Cc1ccc(CSc2nc(C3CCCCC3)c(C#N)c(=O)[nH]2)c(C)c1 showed an IC50 [1] of 15.7 µM.

For N#Cc1c(C2CCCCC2)nc(Nc2ccccc2)[nH]c1=O, the IC50 [1] was > 300 µM.

For Cc1ccc(NC(=O)CSc2nc(C3CCCCC3)c(C#N)c(=O)[nH]2)cc1, the IC50 [1] was > 300 µM.

In the case of N#Cc1c(C2CCCCC2)nc(SCC(=O)O)[nH]c1=O, the IC50 [1] is reported as > 300 µM.

For N#Cc1c(C2CCCCC2)nc(Nc2ccc(Cl)cc2)[nH]c1=O, the IC50 [1] was > 300 µM.

Cc1ccc(C)c(CSc2nc(C(C)C)c(C#N)c(=O)[nH]2)c1 showed an IC50 [1] of 12.7 µM.

For Cc1cc(C)c(NC(=O)CSc2nc(C3CCCCC3)c(C#N)c(=O)[nH]2)c(C)c1, the IC50 [1] was > 300 µM.

In the case of Cc1cc(C)c(CSc2nc(C3CCCCC3)c(C#N)c(=O)[nH]2)c(C)c1, the IC50 [1] is reported as 11.6 µM.

With Cc1cc(C)cc(CSc2nc(C3CCCCC3)c(C#N)c(=O)[nH]2)c1 the IC50 [1] was 7 µM.

In the case of Cc1ccc(C)c(CSc2nc(C3CCCC3)c(C#N)c(=O)[nH]2)c1, the inhibition [11] is reported as “Active”, the inhibition [2] is reported as “Active” and the IC50 [1] is reported as 5.9 µM. The inhibition [3] was “Active”, the inhibition [4] was “Active” and the inhibition [5] was “Active”. For the same compound, the inhibition [6] was “inactive”, the inhibition [7] was “Active” and the inhibition [8] was “inactive”.

In the case of O=S(=O)(NCCNC/C=C/c1ccc(Br)cc1)c1cccc2cnccc12, the inhibition [6] is reported as “Active” and the inhibition [8] is reported as “Active”.

In the case of Cc1ccc(C)c(CSc2nc(C3CCNCC3)c(C#N)c(=O)[nH]2)c1, the IC50 [1] is reported as > 300 µM.
